Eight molecules from ChEMBL document CHEMBL1123012, “Ellipticine derivatives with an affinity to the estrogen receptor, an approach to develop intercalating drugs with a specific effect on the hormone-dependent breast cancer” (J Med Chem, 1985) can be followed below.

Bounds are passed on as bounds.

Data set [1] concerns Calf thymus DNA. Nature of the data set: Inhibitory concentration against ethidium bromide binding to DNA. As to conditions: Bos taurus. It counts as nucleic-acid assay. An outline of the steps:
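Fluorometric competition with ethidium bromide bound to sonicated calf thymus DNA, 20 °C, 0.02 M sodium acetate pH 5.5. Final DNA 2.5 × 10^-6 M (base pairs), ethidium 5 × 10^-6 M; competitor added in portions. Excitation 546 nm, emission 590 nm. Bound ethidium per base pair plotted vs rf (competitor/DNA bp). rf50 taken at 50% displacement of bound ethidium.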

Data set [2] concerns L1210. As to the kind of experiment: Lethal concentration required to reduce cloning efficiency of L1210 cell line to a factor of 0.37 after 24 hour exposure. The class given is cell-based. Particulars: mouse, l1210, 24 h.
For data set [3], the system named is L1210. Nature of the data set: The effective dose against L1210 cell growth. As to conditions: Mus musculus, read-out: ED50 (the source's name). The class given is functional. The method in brief: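 Exponentially growing L1210 cells (1 × 10^5/mL) in RPMI 1640 with 10% fetal calf serum, penicillin, streptomycin and 60 µM β-mercaptoethanol. Exposed to a range of drug concentrations in nonagitated suspension for 24 h at 37 °C, 5% CO2. Cells counted electronically; duplicate treated cultures compared with triplicate untreated controls. ED50 taken from percent inhibition plotted against log concentration.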

In data set [1], `CCN(CC)CCOc1ccc(/C(=C(/Cl)c2ccccc2)c2ccccc2)cc1` returned a rf50 of 20.
Molecule `Cc1c2cc[n+](CC(=O)NCCCCCN(CCOc3ccc(/C(=C(/Cl)c4ccccc4)c4ccccc4)cc3)C(=O)C[n+]3ccc4c(C)c5[nH]c6ccc(O)cc6c5c(C)c4c3)cc2c(C)c2c1[nH]c1ccc(O)cc12.[Cl-].[Cl-]` showed a rf50 in data set [1] of 4.8. Further, the Co in data set [2] was more than 10 µM. The EC50 in data set [3] was 4 µM.
In data set [1], `Cc1c2cc[n+](CCNC(=O)CC3(C)CC[C@H]4[C@@H]5CCc6cc(O)ccc6[C@H]5CC[C@@]43C)cc2c(C)c2c1[nH]c1ccccc12.[Br-]` (stereo partly specified) returned a rf50 of 1.5. In data set [2], this molecule registered a Co of 0.15 µM. Also, the EC50 in data set [3] was 0.5 µM.
As for `COc1ccc2[nH]c3c(C)c4cc[n+](CC(=O)N(CCCCCN)CCOc5ccc(/C(=C(/Cl)c6ccccc6)c6ccccc6)cc5)cc4c(C)c3c2c1.[Cl-]`, the rf50 in data set [1] came out at 0.7. In addition, in data set [2], the Co was 9 µM. Besides, in data set [3], the EC50 is 5 µM.
Take `Cc1c2cc[n+](CC(=O)NCCCCCNCCOc3ccc(/C(=C(/Cl)c4ccccc4)c4ccccc4)cc3)cc2c(C)c2c1[nH]c1ccc(O)cc12.[Cl-]`: the rf50 in data set [1] was 0.32. Also, the Co in data set [2] was more than 10 µM. In data set [3], the EC50 stood at 4 µM.
`COc1ccc2[nH]c3c(C)c4cc[n+](CC(=O)NCCCCCNCCOc5ccc(/C(=C(/Cl)c6ccccc6)c6ccccc6)cc5)cc4c(C)c3c2c1`: the rf50 in data set [1] turned out to be 0.86.
In data set [1], `COc1ccc2[nH]c3c(C)c4cc[n+](CC(=O)NCCCCCN(CCOc5ccc(/C(=C(/Cl)c6ccccc6)c6ccccc6)cc5)C(=O)C[n+]5ccc6c(C)c7[nH]c8ccc(OC)cc8c7c(C)c6c5)cc4c(C)c3c2c1` yielded a rf50 of 10.
In data set [1], `CCN(CC)CCOc1ccc(/C(=C(\Cl)c2ccccc2)c2ccccc2)cc1` displayed a rf50 of 20.
